The subject of assay [1] is U2OS. The assay is described as follows: Cell cycle arrest in human U2OS cells assessed as accumulation at S phase at 10 ug/ml after 18 hrs by propidium iodide staining based flow cytometry (reference value: 19%). The class given is functional. The gist of the method: (§1)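 U2OS were seeded at 7 × 10^5/well in six-well plates and exposed to 5 or 10 μg/mL for 18 h after spreading, with untreated and DMSO mock controls. Cells were trypsinized, fixed in 2% PFA/PBS, then in ice-cold methanol 30 min. Staining: anti-tubulin/anti-lamin antibodies plus RNase A and propidium iodide. Flow cytometry assigned G1, S, G2-M and sub-G1 by DNA content.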
A general note: In flow cytometry, cells or beads pass a laser one at a time.

In assay [2] the test system is U2OS. The assay is described as follows: Cell cycle arrest in human U2OS cells assessed as small cells with reduced nuclear size at 5 ug/ml after 18 hrs by propidium iodide staining based flow cytometry (reference value: 0.19%). The class given is functional. Set-up: scale not given: the % may be the effect or the level left. The gist of the method:
as §1

For assay [3], the system named is U2OS. The assay is described as follows: Cell cycle arrest in human U2OS cells assessed as accumulation at sub-G1 phase at 5 ug/ml after 18 hrs by propidium iodide staining based flow cytometry (reference value: 0.19%). Format: functional. The gist of the method:
as §1

For assay [4], the system named is Lepidium sativum. The assay is described as follows: Phytotoxicity against Lepidium sativum assessed as inhibition of seedling germination at 100 ug/disk. Format: functional, organism-based.
Assay [5] has as its system U2OS. The assay is described as follows: Induction of apoptosis in human U2OS cells assessed as caspase-3/7 cleavage at 10 ug/ml after 18 hrs by caspase-3/7 green reagent based flow cytometry (reference value: 8.04%).
In assay [6] the test system is U2OS. The assay is described as follows: Induction of nuclear fragmentation in human U2OS cells at 0.25 to 5 ug/ml after 24 hrs by DAPI staining based immunofluorescence microscopic method. The class given is functional, cell-based.
Assay [7] deals with U2OS. Kind of assay: Induction of morphological changes in human U2OS cells assessed as multipolar and duplicated spindle formation at 0.25 to 5 ug/ml after 24 hrs by DAPI staining based immunofluorescence microscopic method. The class given is functional, cell-based. The gist of the method:
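U2OS in DMEM (4.5 g/L glucose, 10% FBS), 37 °C, 7% CO2, seeded 3 × 10^4/well on fibronectin-coated coverslips and adhered 16 h. Treated 24 h at 0.25, 0.5, 2.5, 5 or 10 μg/mL (diluted from 1 mg/mL DMSO stock), DMSO control. Fixed in 4% PFA/PBS 20 min; anti-α-tubulin (DM1A), phalloidin-Alexa 488 and DNA stain; immunofluorescence imaging.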

Assay [8] has as its system U2OS. Kind of assay: Cell cycle arrest in human U2OS cells assessed as accumulation at G1 phase at 5 ug/ml after 18 hrs by propidium iodide staining based flow cytometry (reference value: 50.1%). Format: functional. The gist of the method: as §1
For assay [9], the system named is Chromobacterium violaceum. The assay is described as follows: Antibacterial activity against Chromobacterium violaceum DSM 30191 by serial dilution method. Format: functional, organism-based.
Assay [10] relates to Wickerhamomyces anomalus. Kind of assay: Antifungal activity against Pichia anomala DSM 6766 by serial dilution method. Format: functional, organism-based.
Assay [11] concerns A549. Kind of assay: Cytotoxicity against human A549 cells assessed as reduction in cell viability after 5 days by MTT assay. The class given is functional, cell-based. The settings on record: A549, 120 h. The gist of the method: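 MTT viability assay run over 5 days on a panel of eight lines (L929, KB3.1, A431, A549, SKOV-3, PC-3, MCF-7, U2OS). IC50 values were derived.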
Background: Formazan colour is commonly taken as a measure of viable cells.

Activity calls are given as the source filed them. The rule behind the calls is not given here.

`CC(=O)CC1=C(C)C=C2C[C@@H](C)C(=O)[C@@H](C)[C@@H]2[C@H]1/C=C(C)/C=C(C)/C=C/C(=O)O`: the Activity in assay [1] is reported as 9.62%; in [2], 1.96%; in [3], 1.14%; in assay [5], 5.72%; in assay [8] it was 56.3%. In addition, the result in assay [4], in assay [9] and in [10] was inactive. Moreover, the outcome in [6] and in [7] was Active. Moreover, in assay [11], the concentration for half-maximal inhibition (IC50) amounted to 22.9 µM.

In general, IC50 refers to the concentration that inhibits the measured activity by half.

For the origin of these results see ChEMBL document CHEMBL4118027, “Preussilides A-F, Bicyclic Polyketides from the Endophytic Fungus Preussia similis with Antiproliferative Activity” (J Nat Prod, 2017).
